Measured values from ChEMBL document CHEMBL4024767, “Structure-Guided Discovery of Novel, Potent, and Orally Bioavailable Inhibitors of Lipoprotein-Associated Phospholipase A2” (J Med Chem, 2017).
pIC50: −log10 of the molar value. Calls of active or inactive are those of the source. No cut-off for these calls is given here.

What was measured:
[1] = Inhibition of recombinant human full length GST-tagged group-7B PLA2 expressed in Escherichia coli Rosetta(DE3) pLysS using 2-thio-PAF as substrate preincubated for 30 min followed by substrate addition measured every minute for 10 mins by DNTB reagent based assay
How it was run: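 Recombinant PLA2-VIIB purified in-house, preincubated 30 min at room temperature with compound and DTNB (10 µL of 2 mM). Substrate solution (50 µM 2-thio-PAF, 50 mM Tris pH 7.2, 1 mM EGTA) then added and absorbance read at 412 nm. IC50 determined.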

[2] = molecular target: T1, Platelet-activating factor acetylhydrolase (Rattus norvegicus) (UniProt A6JJ35); assay: Inhibition of Lp-PLA2 in rat plasma at 250 nM using 2-thio-PAF as substrate preincubated for 30 min followed by substrate addition measured every minute for 10 mins by DNTB reagent based assay by DNTB reagent based assay relative to control
T1 sequence (whole entry): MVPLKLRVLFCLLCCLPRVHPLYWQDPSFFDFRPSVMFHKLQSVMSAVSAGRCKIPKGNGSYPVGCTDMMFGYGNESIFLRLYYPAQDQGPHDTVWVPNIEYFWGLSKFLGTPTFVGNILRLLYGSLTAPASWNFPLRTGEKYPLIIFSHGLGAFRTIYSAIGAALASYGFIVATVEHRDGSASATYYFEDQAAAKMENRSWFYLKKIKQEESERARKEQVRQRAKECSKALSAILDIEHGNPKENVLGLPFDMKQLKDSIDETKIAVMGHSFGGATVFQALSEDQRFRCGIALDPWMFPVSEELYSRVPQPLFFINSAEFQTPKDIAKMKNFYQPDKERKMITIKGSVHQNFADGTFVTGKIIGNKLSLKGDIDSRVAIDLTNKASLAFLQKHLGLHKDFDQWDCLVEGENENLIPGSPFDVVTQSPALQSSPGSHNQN
How it was run: (§1)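 Rat plasma added directly as enzyme source and preincubated 30 min at room temperature with inhibitor at 250 or 50 nM and DTNB (10 µL of 2 mM). Reaction started with substrate solution: 50 µM 2-thio-PAF, 50 mM Tris pH 7.2, 1 mM EGTA. Thiol release read at 412 nm; percent inhibition calculated.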

[3] = molecular target: T1, Platelet-activating factor acetylhydrolase (Rattus norvegicus); assay: Inhibition of Lp-PLA2 in rat plasma at 50 nM using 2-thio-PAF as substrate preincubated for 30 min followed by substrate addition measured every minute for 10 mins by DNTB reagent based assay relative to control; how it was run: as §1
Rattus norvegicus [4] = species: Rattus norvegicus; conditions: Sprague-Dawley, 25 mg/kg
Rattus norvegicus [5] = species: Rattus norvegicus; conditions: Sprague-Dawley, 25 mg/kg; remark: listed apart in the source
Rattus norvegicus [6] = species: Rattus norvegicus; conditions: Sprague-Dawley, 3 mg/kg
[7] = molecular target: T2, Platelet-activating factor acetylhydrolase (Homo sapiens) (UniProt Q13093); conditions: 1000 uM
T2 sequence (whole entry): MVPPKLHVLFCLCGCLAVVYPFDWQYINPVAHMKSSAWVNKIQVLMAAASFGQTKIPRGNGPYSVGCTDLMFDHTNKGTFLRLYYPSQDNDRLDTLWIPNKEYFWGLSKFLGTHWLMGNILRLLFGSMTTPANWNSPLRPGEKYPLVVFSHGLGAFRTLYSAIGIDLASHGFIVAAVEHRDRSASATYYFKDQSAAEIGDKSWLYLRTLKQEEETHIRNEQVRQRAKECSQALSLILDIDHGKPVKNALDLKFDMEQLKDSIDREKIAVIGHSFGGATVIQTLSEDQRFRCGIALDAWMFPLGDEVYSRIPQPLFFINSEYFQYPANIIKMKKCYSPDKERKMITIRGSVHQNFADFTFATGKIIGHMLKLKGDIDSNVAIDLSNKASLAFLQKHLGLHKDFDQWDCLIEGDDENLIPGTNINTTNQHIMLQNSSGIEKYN

[8] = molecular target: T3, Platelet-activating factor acetylhydrolase (Homo sapiens, UniProt Q13093); assay: Inhibition of human recombinant GST-tagged Lp-PLA2 (47 to 429 residues) expressed in Escherichia coli Rosetta(DE3) pLysS using 2-thio-PAF as substrate preincubated for 30 min followed by substrate addition measured every minute for 10 mins by DNTB reagent based assay
T3 sequence (Q13093 whole entry): T2 sequence (whole entry)

Rattus norvegicus [9] = species: Rattus norvegicus; conditions: Sprague-Dawley, 25 mg/kg; remark: listed apart in the source

Row | Structure (SMILES) | pIC50 [1] | inhibition [2] [%] | inhibition [3] [%] | inhibition (Rattus norvegicus [4]) | inhibition (Rattus norvegicus [5]) | inhibition (Rattus norvegicus [6]) | inhibition [7] [%] | pIC50 [8] | inhibition (Rattus norvegicus [9])
1 | N#Cc1cc(NS(=O)(=O)c2ccc(N3CCNCC3)cc2)ccc1Oc1ccc(Cl)c(C(F)(F)F)c1 | < 4.60 | 68 | 31 | – | – | – | – | – | –
2 | CC(=O)Nc1ccc(S(=O)(=O)Nc2ccc(Oc3ccc(C#N)c(C(F)(F)F)c3)c(C#N)c2)cc1 | < 4.60 | 42 | 11 | – | – | – | – | – | –
3 | N#Cc1cc(NS(=O)(=O)c2ccc(C(=O)O)cc2)ccc1Oc1ccc(Cl)c(C(F)(F)F)c1 | < 4.60 | 67 | 31 | inactive | Active | – | – | – | –
4 | CCN(CC)CCN(Cc1ccc(-c2ccc(C(F)(F)F)cc2)cc1)C(=O)Cn1c(SCc2ccc(F)cc2)nc(=O)c2c1CCC2 [DARAPLADIB] | 5.70 | 97 | 98 | – | – | Active | – | – | –
5 | CC(=O)NCc1ccc(S(=O)(=O)Nc2ccc(Oc3ccc(Cl)c(C(F)(F)F)c3)c(C#N)c2)cc1 | < 4.60 | 80 | 51 | – | – | – | – | – | –
6 | CC(=O)Nc1ccc(S(=O)(=O)Nc2ccc(Oc3ccc(F)c(C(F)(F)F)c3)c(C#N)c2)cc1 | < 4.60 | 55 | 23 | – | – | – | – | – | –
7 | CS(=O)(=O)Nc1ccc(F)c(F)c1 | – | – | – | – | – | – | 55 | 3.00 | –
8 | N#Cc1cc(NS(=O)(=O)c2ccc(N)cc2)ccc1Oc1ccc(Cl)c(C(F)(F)F)c1 | < 4.60 | 67 | 33 | – | – | – | – | – | Active
9 | CC(=O)N(C)c1ccc(S(=O)(=O)Nc2ccc(Oc3ccc(Cl)c(C(F)(F)F)c3)c(C#N)c2)cc1 | < 4.60 | 45 | 15 | – | – | – | – | – | –
10 | N#Cc1cc(NS(=O)(=O)c2ccc(N3CCOCC3)cc2)ccc1Oc1ccc(Cl)c(C(F)(F)F)c1 | < 4.60 | 48 | 17 | – | – | – | – | – | –
11 | CC(=O)Nc1ccc(S(=O)(=O)Nc2ccc(Oc3ccc(Cl)c(C(F)(F)F)c3)c(C#N)c2)cc1 | < 4.60 | 64 | 32 | – | – | – | – | – | –
12 | N#Cc1cc(NS(=O)(=O)c2ccc(NC(=O)N3CCOCC3)cc2)ccc1Oc1ccc(Cl)c(C(F)(F)F)c1 | < 4.60 | 64 | 27 | – | – | – | – | – | –
